procasp7 counter – counter-screen for procaspase-3 activators: activators of human procaspase-7; recombinant procaspase-7, Ac-DEVD-pNA absorbance 405 nm; D23A/D198A/D206A triple mutant, cannot self-cleave; scale: DMSO 0, 5 µM enzyme 100; activation, % at 8.5 µM; 330,000 tested, 0.093% active; AID 463210;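 active means percent activation above the screen-wide mean plus 3 SD, cut at about 25% in these data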
Target sequence (P55210 whole entry D23A/D198A/D206A): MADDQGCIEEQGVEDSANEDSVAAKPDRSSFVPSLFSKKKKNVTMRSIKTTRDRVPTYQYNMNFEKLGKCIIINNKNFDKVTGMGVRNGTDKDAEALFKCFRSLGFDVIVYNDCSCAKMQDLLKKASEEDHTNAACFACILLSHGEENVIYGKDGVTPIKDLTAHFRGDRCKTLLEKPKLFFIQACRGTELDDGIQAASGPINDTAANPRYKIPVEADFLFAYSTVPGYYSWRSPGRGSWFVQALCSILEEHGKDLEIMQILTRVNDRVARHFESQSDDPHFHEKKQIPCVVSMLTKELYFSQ
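Assay system: Uncleavable procaspase-7 mutant enzyme / Input: 2 µM procaspase-7 mutant as dispensed / Dosing: single nominal 8.5 µM compound dose, 0.8% DMSO final / Timing: 1 h enzyme–compound preincubation and 2 h substrate reaction, both 25 °C / Detection: p-Nitroaniline absorbance at 405 nm, read at 0 and 120 min / Replication: singlicate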
PLC-beta3 inh – inhibitors of human phospholipase C beta3; Q01970; Purified PLC-beta3, fluorogenic substrate, fluorescence; inhibition, % at 12.2 µM; 370,000 tested, 0.18% active; in the data active means inhibition above about 11%;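 further: 0% = median of compound wells on plate and 100% = full blocker control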
Arr AP2 block – inhibitors of human beta-arrestin and AP2 interaction; inhibition, % at 10 µM; 340,000 tested, 0.31% active; FITC-arrestin peptide / GST-AP2 beads, flow cytometry; AP2 beta2 appendage carries R879A mutation; AID 504490;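 active means inhibition above a set limit, near 3 SD of compounds lacking own fluorescence, cut at about 54% in these data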;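 further: plate controls were DMSO wells for no effect and 5 µM unlabelled arrestin peptide for full effect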
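System: GST-AP2 R879A glutathione beads | Also added: FITC-arrestin peptide, 50 nM | Times: 12 min plus 1 h, RT | Signal: Bead flow cytometry, FITC channel | Buffer or medium: PBS with 0.05% Tween 20 and 0.1% BSA | Read-out basis: Percent drop in bead-associated FITC signal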
PLCg1 inh – inhibitors of human phospholipase C gamma1; P19174; purified PLC-gamma1, fluorogenic substrate, fluorescence; inhibition, % at 12.2 µM; 370,000 tested, 0.84% active; in the data active means inhibition above about 9.5%
sPLA2-III inh – Blocks human group III sPLA2 activity | 370,000 tested, 0.56% active | Q9NZ20 | inhibition, % at 12.2 µM | QFRET BODIPY PC-A2 liposome hydrolysis, fluorescence;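 active means inhibition above mean plus 3 SD of compounds lying within the high and low control bounds, cut at about 19% in these data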;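 further: 0% = median of test compound wells and 100% = no enzyme DMSO wells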
procasp3 activ – activates human procaspase-3 | P42574 | recombinant procaspase-3 D3A, Ac-DEVD-pNA absorbance 405 nm | activation, % at 8.5 µM | 330,000 tested, 0.11% active | AID 463141;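 active means activation above the mean of all tested compounds plus 3 SD, cut at about 21% in these data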;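 further: 0% = DMSO alone and 100% = DMSO wells spiked with extra 5 µM PC-3 D3A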
Target sequence (P42574 whole entry D9A/D28A/D175A): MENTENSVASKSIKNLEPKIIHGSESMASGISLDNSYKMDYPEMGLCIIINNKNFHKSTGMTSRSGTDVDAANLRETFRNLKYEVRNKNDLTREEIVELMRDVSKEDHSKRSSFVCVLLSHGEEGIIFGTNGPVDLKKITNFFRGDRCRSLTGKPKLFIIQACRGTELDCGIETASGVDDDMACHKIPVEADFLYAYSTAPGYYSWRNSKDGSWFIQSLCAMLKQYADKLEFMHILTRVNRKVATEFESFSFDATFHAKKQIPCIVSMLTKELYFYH
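Assay system: Procaspase-3 D3A mutant, all three cleavage aspartates alanine. Buffer or medium: Zinc-free HEPES saline buffer with Triton X-100. Times: 1 h compound preincubation, 2 h substrate hydrolysis at 25 °C. Measured by: 405 nm absorbance of p-nitroaniline, reads at 0 and 120 min. Read-out basis: percent activation relative to control range. Replicates: singlicate.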
proCasp7 act trip – counter-screen: procaspase-7 (human) activation in triplicate | 210 tested, under 10 active | shares compounds with procasp3 activ | recombinant procaspase-7, Ac-DEVD-pNA absorbance; asp23/198/206-to-Ala mutant, cannot self-cleave | activation, % at 8.5 µM;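 active means mean activation above a set limit taken from an earlier procaspase-7 screen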;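 further: 0% = DMSO wells and 100% = DMSO plus 5 µM procaspase-7 enzyme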
procasp3 conf – procaspase-3 (human) activation, confirmed; shares compounds with procasp3 activ; activation, % at 8.5 µM; recombinant PC-3 D3A, Ac-DEVD-pNA absorbance 405 nm; 100% is higher-enzyme control; 210 tested, 10% active; AID 488954;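 active means mean activation above a set limit carried over from the earlier primary screen, cut at about 22% in these data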
* hit, by the source's call; i = inactive; · = no result shown. Most compounds without a hit are left out; they make up all but 1.9% or so of the library.

SMILES	procasp7 counter	PLC-beta3 inh	Arr AP2 block	PLCg1 inh	sPLA2-III inh	procasp3 activ	proCasp7 act trip	procasp3 conf
CCCCCCc1cc2cc(C(=O)OCC)c(=O)oc2cc1O	20	-116	13	-70	12	36*	-21	-13
CCCCn1c(N)c(N(CC)C(=O)c2cccc(S(=O)(=O)N3CCN(C)CC3)c2)c(=O)[nH]c1=O	6	4	5	5	11	24*	4	7
O=c1c2ccccc2c(-c2ccccc2)nn1-c1cc(Cl)cc(Cl)c1	3	0	-6	0	-2	22*	3	6
O=C(CCCN1C(=O)/C(=C\c2cccs2)SC1=S)Nc1ccc(O)cc1C(=O)O	-12	-6	-6	-1	-24	-15	·	·
CC(OC(=O)CNC(=O)c1ccc(Cl)cc1)C(=O)NC1CCCCC1C (stereo not drawn)	2	-4	-4	-1	-3	-2	·	·
O=C1OCCN1C(=O)[C@H]1[C@H](c2ccc(Cl)cc2)C(c2ccc(F)cc2)=NN1c1ccc(Br)cc1	16	-89	13	-50	9	27*	-23	-13
CCOCCCNC(=O)c1ccc(N(C)S(=O)(=O)c2ccc(OC)cc2)cc1	-3	0	6	7	3	22*	1	5
Cc1cc2nn(-c3cccc4ccccc34)nc2cc1N	5	i	20	i	-7	22*	5	24*
Cc1cc(C)n2[nH]c(=O)c(N=Nc3ccccc3)c2n1	-16	4	3	3	-2	-1	·	·
Oc1c(Br)cc(Br)cc1/C=N/NC(=S)N[C@H]1CC2C=CC1C2 (stereo partly drawn)	19	-274	-13	-193	45*	23*	19	31*
CN(C)C(=O)/C(=C/c1cn(-c2ccccc2)nc1-c1cccc([N+](=O)[O-])c1)NC(=O)c1ccccc1	-5	6	19	2	3	-4	·	·
Cc1ccc(-n2c(SCC(=O)C(C)(C)C)nnc2-c2cccc(C)c2)cc1	·	0	·	0	1	·	·	·
COc1ccccc1NC(=O)c1nn(C)cc1Br	-2	3	-3	0	8	-4	·	·
CC(=O)c1c(C)[nH]c(C(=O)OCC(=O)c2c(N)n(C)c(=O)n(C)c2=O)c1C	-4	·	·	·	·	1	·	·
C[C@@H](c1ccccc1)N1C[C@@H](COCc2ccccc2)Oc2cc(N3CC[C@H](O)C3)ccc2S1(=O)=O	·	2	·	3	-22	·	·	·
Cc1cc(N/N=C/c2ccc(N(C)C)cc2)c2ccccc2n1	24	-317	18	-282	7	28*	-4	-6
O=C(N/N=C\c1c(O)ccc2ccccc12)c1ccc(O)cc1	3	-45	39	-32	-10	21*	-14	-15
O=C(NCCCN1CCOCC1)c1ccc(CSc2ccc(Cl)cc2)cc1	-2	-6	-4	1	-11	2	·	·
O=C(/C=C1\NC2(CCCC2)Cc2ccccc21)C(=O)N/N=C/c1ccccc1O	0	-17	-8	-12	18	24*	24	32*
O=S(=O)(NC1CCCCC1)c1ccc(S(=O)(=O)N2CCN3CCCC3C2)cc1 (stereo not drawn)	9	0	-2	5	-3	37*	3	5
CCNc1ccc(S(=O)(=O)NCCN(C)C)cc1[N+](=O)[O-]	2	-9	32	4	7	11	·	·
CCOC(=O)N[C@H](C(=O)N1CCC[C@H]1C(=O)NCCc1ccccc1Cl)c1ccccc1	·	-1	·	3	11	·	·	·
COc1cc(C(=O)NNC(=O)c2cccc(Cl)c2)ccc1OCC(=O)N1CCOCC1	-2	-4	-7	-2	2	1	·	·
Nc1ccc(C(=O)C(=O)c2ccc(N)cc2)cc1	8	-4	11	9	4	-1	·	·
COc1ccc(OC)c(S(=O)(=O)N(CC(=O)NC2CCC(C)CC2)c2cc(C)cc(C)c2)c1 (stereo not drawn)	·	-4	·	-1	5	·	·	·
SMILES	procasp7 counter	PLC-beta3 inh	Arr AP2 block	PLCg1 inh	sPLA2-III inh	procasp3 activ	proCasp7 act trip	procasp3 conf
c1ccc(C2=NN(c3ccccc3)C(c3ccco3)C2)cc1 (stereo not drawn)	24	i	7	i	4	26*	-20	-15
CC(=O)c1cccc(NC(=O)C2CC(=O)N(C3CCCC3)C2)c1 (stereo not drawn)	3	-1	34	4	4	-1	·	·
CC(=O)c1ccc(-c2cccs2)s1	24	i	-14	i	-2	29*	-20	-13
O=C(NC1CCCCC1)N(c1ccccc1)c1nnc(-c2cccc([N+](=O)[O-])c2)s1	·	1	·	7	8	·	·	·
O=C(CN1C(=O)/C(=C\c2ccccc2Br)Oc2ccccc21)NCCCN1CCOCC1	25	i	-3	i	-15	32*	-18	-13
COC(=O)C1CCCN(C(=O)C2CCN(S(=O)(=O)c3ccccc3[N+](=O)[O-])CC2)C1 (stereo not drawn)	·	0	·	1	-2	·	·	·
Nc1[nH]c2cc(Cl)ccc2c1C(=O)NCCc1ccc(Cl)cc1	·	-3	·	-6	-14	·	·	·
CCOCCCNC(=O)C(c1ccc(Cl)cc1)N(Cc1ccc2c(c1)OCO2)C(=O)CNC(C)=O (stereo not drawn)	2	-2	40	0	-1	-1	·	·
CC(=O)Oc1ccc(-c2cc3c(OC(C)=O)cc(OC(C)=O)cc3oc2=O)cc1	9	i	8	i	-10	52*	-21	-14
COCCn1c(=NC(=O)c2cc(-c3cccs3)nc3ccccc23)sc2cc(S(N)(=O)=O)ccc21	9	i	-1	i	-9	44*	0	-3
CCC(=O)Nc1c(S(=O)(=O)c2ccc(C)cc2)c2nc3ccccc3nc2n1C(C)c1ccccc1 (stereo not drawn)	6	-60	-25	-50	-26	26*	-22	-14
CCC(C)NC(=O)CNC(=O)c1nn(-c2ccc(OC)c(Cl)c2)c(=O)c2ccccc12 (stereo not drawn)	3	-79	-9	-59	-1	22*	3	3
CSc1ccc(S(=O)(=O)NCc2ccc(C)cc2)cc1	8	-4	-2	-1	-21	5	·	·
CCN(CC)S(=O)(=O)c1ccc2c(c1)c(=O)c(C(=O)N1CCOCC1)cn2C	7	5	-3	6	5	46*	3	1

Source: PubChem BioAssay (several laboratories)
